Results reported in paper PMC5910468 (Advances in Therapy, 2018).
Where two headings read alike, the source gives them in different places.

Assays:
[1] = format: in vivo, human; conditions: for AUC0–168h,sema,SS estimated race ratio [95% CI] (Japanese/Caucasian) / Cmax,sema,SS estimated race ratio [95% CI] (Japanese/Caucasian): steady state
Outline: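 Healthy Japanese or Caucasian men, s.c. once weekly with stepwise escalation from 0.25 mg. Plasma drug measured by validated LC–MS/MS. Dense sampling 0–168 h after first dose and 0–840 h after last dose (day 84), with pre-dose troughs from day 7 to 84. AUC0–168h by linear trapezoidal method at actual times. Racc,DC = (AUC_SS/last dose)/(AUC_SD/first dose). Log values fitted by linear normal model (race, dose, race×dose) and back-transformed to ratios with 95% CI.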

[2] = format: in vivo, human; conditions: for Gastrointestinal disorders, proportion of subjects / Adverse events, proportion of subjects: 8 subjects
Outline: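 Double-blind, placebo-controlled, 13 weeks of once-weekly s.c. dosing plus 5 weeks of follow-up. Monitored adverse events, hypoglycemic episodes, vital signs, ECG and physical examination. Laboratory tests covered hematology, biochemistry, calcitonin and urinalysis, and anti-drug antibodies were measured at follow-up. Every randomized subject given at least one dose was included in the safety analysis.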

[3] = Pulse rate change from baseline to end of treatment; format: in vivo, human
[4] = Anti-semaglutide antibodies; format: in vivo, human; conditions: both populations, 0.5 and 1.0 mg, at follow-up
[5] = semaglutide; cited from earlier work
[6] = SUSTAIN 6, no change with placebo, cited from earlier work
[7] = semaglutide 0.5 mg s.c. once weekly
[8] = semaglutide 1.0 mg s.c. once weekly
[9] = Japanese subjects, 0.5 mg, placebo 16.7%
[10] = Japanese subjects, 1.0 mg, placebo 16.7%

CC[C@H](C)[C@H](NC(=O)[C@H](Cc1ccccc1)NC(=O)[C@H](CCC(=O)O)NC(=O)[C@H](CCCCNC(=O)COCCOCCNC(=O)COCCOCCNC(=O)CC[C@H](NC(=O)CCCCCCCCCCCCCCCCC(=O)O)C(=O)O)NC(=O)[C@H](C)NC(=O)[C@H](C)NC(=O)[C@H](CCC(N)=O)NC(=O)CNC(=O)[C@H](CCC(=O)O)NC(=O)[C@H](CC(C)C)NC(=O)[C@H](Cc1ccc(O)cc1)NC(=O)[C@H](CO)NC(=O)[C@H](CO)NC(=O)[C@@H](NC(=O)[C@H](CC(=O)O)NC(=O)[C@H](CO)NC(=O)[C@@H](NC(=O)[C@H](Cc1ccccc1)NC(=O)[C@@H](NC(=O)CNC(=O)[C@H](CCC(=O)O)NC(=O)C(C)(C)NC(=O)[C@@H](N)Cc1cnc[nH]1)[C@@H](C)O)[C@@H](C)O)C(C)C)C(=O)N[C@@H](C)C(=O)N[C@@H](Cc1c[nH]c2ccccc12)C(=O)N[C@@H](CC(C)C)C(=O)N[C@H](C(=O)N[C@@H](CCCNC(=N)N)C(=O)NCC(=O)N[C@@H](CCCNC(=N)N)C(=O)NCC(=O)O)C(C)C [Semaglutide]
Dose-corrected accumulation ratio ([1]; overall statement, once-weekly dosing, both races and doses): approximately 2 | Racc,DC,sema estimated race ratio [95% CI] (Japanese/Caucasian) ([1]; semaglutide 0.5 mg): 0.87 [0.78; 0.96] | AUC0–168h,sema,SS estimated race ratio [95% CI] (Japanese/Caucasian) [1, 7]: 1.06 [0.92; 1.23] | Cmax,sema,SS estimated race ratio [95% CI] (Japanese/Caucasian) [1, 7]: 1.06 [0.91; 1.23] | Racc,DC,sema estimated race ratio [95% CI] (Japanese/Caucasian) ([1]; semaglutide 1.0 mg): 0.90 [0.82; 1.00] | AUC0–168h,sema,SS estimated race ratio [95% CI] (Japanese/Caucasian) [1, 8]: 0.99 [0.85; 1.16] | Cmax,sema,SS estimated race ratio [95% CI] (Japanese/Caucasian) [1, 8]: 1.02 [0.87; 1.19] | Gastrointestinal disorders, proportion of subjects ([2]; Caucasian subjects, 0.5 mg, placebo 0.0%): 25.0% | Adverse events, proportion of subjects ([2]; Caucasian subjects, 0.5 mg, placebo 33.3%): 50.0% | Gastrointestinal disorders, proportion of subjects ([2]; Caucasian subjects, 1.0 mg, placebo 0.0%): 25.0% | Adverse events, proportion of subjects ([2]; Caucasian subjects, 1.0 mg, placebo 33.3%): 62.5% | Adverse events, proportion of subjects [2, 9]: 75.0% | Gastrointestinal disorders, proportion of subjects [2, 9]: 62.5% | Adverse events, proportion of subjects [2, 10]: 62.5% | Gastrointestinal disorders, proportion of subjects [2, 10]: 37.5% | Biochemistry parameters, including amylase, lipase and calcitonin ([2]; any of the treatment or race groups): No noticeable trends | ECG readings or physical examinations ([2]; both populations, 0.5 and 1.0 mg): no clinically significant abnormalities | Hypoglycemic events ([2]; both populations, 0.5 and 1.0 mg, during the trial): No hypoglycemic events were reported | Severity of adverse events ([2]; both populations, 0.5 and 1.0 mg, none were severe): mild to moderate | Pulse rate increase from baseline to end of treatment ([3]; Caucasian subjects, 0.5 mg, placebo 2.8 bpm): 14.6 bpm | Pulse rate increase from baseline to end of treatment ([3]; Caucasian subjects, 1.0 mg, placebo 2.8 bpm): 10.5 bpm | Pulse rate increase from baseline to end of treatment ([3]; Japanese subjects, 0.5 mg, placebo decrease of 0.5 bpm): 8.5 bpm | Pulse rate increase from baseline to end of treatment ([3]; Japanese subjects, 1.0 mg, placebo decrease of 0.5 bpm): 10.4 bpm | Development of anti-semaglutide antibodies [4]: No subjects developed anti-semaglutide antibodies | Half-life (t1/2) [5]: ~ 1 week | Mean pulse rate increase ([6]; semaglutide 0.5 mg): 2.1 bpm | Mean pulse rate increase ([6]; semaglutide 1.0 mg): 2.4 bpm
